Source: ChEMBL document CHEMBL1124861, “Thermodynamics of the interaction of inhibitors with the binding site of recombinant human renin” (J Med Chem, 1990)
*1 amine or outer side, *2 acyl side, *3 side chain or, on linkers, in order; H or OH if unused. Where a SMILES comes first, the peptide text is derived from it. [ ]: non-standard residue; d: D form. The star is where a group is joined. ξ: configuration not given here. Sta(3ξ) = CC(C)C[C@H](N[*:1])C(O)CC(=O)[*:2]; Sta = CC(C)C[C@H](N)[C@@H](O)CC(=O)O; Isovaleryl = CC(C)CC(=O)*

What follows are molecules tested against T1, Renin (Homo sapiens, UniProt P00797) (assay: Dissociation constant (Kd) of renin inhibitor was determined over a temperature range of 8-37 degree by the fluorescence displacement assay).
T1 sequence (P00797 whole entry): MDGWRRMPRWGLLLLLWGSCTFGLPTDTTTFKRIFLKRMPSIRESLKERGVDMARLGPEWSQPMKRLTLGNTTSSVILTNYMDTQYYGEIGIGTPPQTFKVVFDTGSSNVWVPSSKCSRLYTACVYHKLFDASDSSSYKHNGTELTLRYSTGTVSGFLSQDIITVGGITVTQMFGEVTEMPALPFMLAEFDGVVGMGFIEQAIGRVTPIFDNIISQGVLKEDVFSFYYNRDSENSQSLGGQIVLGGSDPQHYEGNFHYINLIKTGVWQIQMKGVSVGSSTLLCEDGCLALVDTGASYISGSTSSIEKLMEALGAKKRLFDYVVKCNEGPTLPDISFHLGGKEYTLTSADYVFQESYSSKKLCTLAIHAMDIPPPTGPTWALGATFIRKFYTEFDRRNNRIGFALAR
How it was run: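 Recombinant human renin, purified, with stock concentration set by amino acid analysis. Competitive displacement of a dansylated fluorescent peptide inhibitor, read on a spectrofluorometer in ratio mode at 8–37 °C. Unlabeled-inhibitor Kd was calculated from probe Kd, probe concentration, fraction of probe bound, total inhibitor and enzyme concentrations. Duplicates were run at two inhibitor concentrations, and van't Hoff plots were built.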

Molecule | Kd
CC[C@H](C)[C@H](NC(=O)[C@@H](C[C@H](O)[C@H](CC(C)C)NC(=O)[C@H](Cc1c[nH]cn1)NC(=O)[C@H](Cc1ccccc1)NC(=O)[C@H]1CCCN1C(C)=O)C(C)C)C(N)=O | 1.3 nM
CC(=O)N[C@@H](Cc1ccccc1)C(=O)N[C@@H](Cc1c[nH]cn1)C(=O)N[C@H](CN[C@@H](Cc1ccccc1)C(N)=O)Cc1ccccc1 | 220 nM
CC[C@H](C)[C@H](NC(=O)[C@@H](C[C@H](O)[C@H](CC(C)C)NC(=O)[C@H](Cc1c[nH]cn1)NS(=O)(=O)c1cccc2c(N(C)C)cccc12)C(C)C)C(=O)NCc1ccccn1 | 1000 nM
CC[C@H](C)[C@H](NC(=O)[C@@H](NC[C@H](CC(C)C)NC(=O)[C@H](Cc1c[nH]cn1)NC(=O)[C@H](Cc1ccccc1)NC(=O)[C@@H]1CCCN1C(=O)[C@H](Cc1c[nH]cn1)NC(=O)[C@@H]1CCCN1)C(C)C)C(=O)N[C@@H](Cc1c[nH]cn1)C(=O)N[C@@H](CCCCN)C(=O)O | 8 nM
CC[C@H](C)[C@H](NC(=O)C[C@H](O)[C@H](CC(C)C)NC(=O)[C@H](Cc1c[nH]cn1)NC(=O)[C@H](Cc1ccccc1)NC(=O)[C@@H]1CCCN1C(=O)[C@H](Cc1c[nH]cn1)NC(C)=O)C(N)=O (Ac-HPFH[Sta]I-NH2) | 23 nM
CC[C@H](C)[C@H](NC(=O)C[C@H](O)[C@H](CC(C)C)NC(=O)[C@H](Cc1c[nH]cn1)NC(=O)[C@H](Cc1ccccc1)NC(=O)[C@@H]1CCCN1C(C)=O)C(N)=O (Ac-PFH[Sta]I-NH2) | 98 nM
CC[C@H](C)[C@H](NC(=O)CC(O)[C@H](CC(C)C)NC(=O)[C@H](Cc1c[nH]cn1)NC(=O)[C@H](Cc1ccccc1)NC(=O)[C@@H]1CCCN1C(=O)[C@H](Cc1c[nH]cn1)NC(=O)CC(C)C)C(=O)N[C@@H](Cc1ccccc1)C(N)=O (stereo partly drawn) (Isovaleryl-HPFH[Sta(3ξ)]IF-NH2) | 1.7 nM

Now from value to molecule:

Kd | Molecule
5.4 nM | CC[C@H](C)[C@H](NC(=O)[C@@H](C[C@H](O)[C@H](CC(C)C)NC(=O)[C@H](Cc1cnc[nH]1)NC(=O)[C@H](Cc1ccccc1)NC(=O)[C@@H]1CCCN1C(C)=O)C(C)C)C(N)=O
370 nM | CC[C@H](C)[C@H](NC(=O)[C@@H](C[C@H](O)[C@H](CC(C)C)NC(=O)[C@H](Cc1cnc[nH]1)NC(=O)[C@H](Cc1ccccc1)NC(C)=O)C(C)C)C(N)=O
2.5 nM | CCC(C)CNC(=O)[C@H](Cc1ccccc1)NC[C@H](Cc1ccccc1)NC(=O)[C@H](Cc1cnc[nH]1)NC(=O)[C@H](Cc1ccccc1)NC(=O)[C@@H]1CCCN1C(C)=O (stereo partly drawn)
29 nM | CC(=O)N1CCC[C@H]1C(=O)N[C@@H](Cc1ccccc1)C(=O)N[C@@H](Cc1c[nH]cn1)C(=O)N[C@H](CN[C@@H](Cc1ccccc1)C(N)=O)Cc1ccccc1
204 nM | CC[C@H](C)[C@H](NC(=O)C[C@H](O)[C@H](CC(C)C)NC(=O)[C@H](Cc1cnc[nH]1)NC(=O)[C@H](Cc1ccccc1)NC(C)=O)C(N)=O (Ac-FH[Sta]I-NH2)
810 nM | H-PHPFHFFIHK-OH
